Source: PMC10883374 (Science Advances, 2022)
Where a chain is given by its changes, count along the chain named. Entries after “also recorded” stand apart in the source; their conditions may differ.

Key:
[1] = target: dSAMTOR (WT, full-length) (Drosophila melanogaster, UniProt Q9W138); assay: ITC ligand binding, WT dSAMTOR
Summary of the method: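 Full-length dSAMTOR was expressed as His6-SUMO fusion in E. coli BL21 (DE3), Ni-NTA purified, tag-cleaved, then gel-filtered into 10 mM Hepes pH 7.5, 150 mM NaCl, 1 mM DTT. ITC ran at 25°C: 20 × 2 µl injections of 1 mM SAM or SAH into 0.2 mM protein, discarding an initial 0.8 µl injection, with a buffer background titration. Single-site nonlinear least-squares fit gave ΔH, n and Kd.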

V66W/E67P mutant dSAMTOR = V66W/E67P mutant dSAMTOR (Drosophila melanogaster, UniProt Q9W138, E67P/V66W); assay: ITC ligand binding, V66W/E67P dSAMTOR
Summary of the method: (§1)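 Tag-free dSAMTOR, expressed as His6-SUMO fusion in E. coli BL21(DE3), purified by Ni-NTA and gel filtration into 10 mM Hepes pH 7.5, 150 mM NaCl, 1 mM DTT. At 25°C, 1 mM SAM or SAH was titrated into 0.2 mM protein over 20 injections, with a background titration into buffer. Single-site fit gave Kd, ΔH and n; ΔG and ΔS were calculated. Runs: three for measurable binding, two for undetectable binding.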

F135A mutant dSAMTOR = F135A mutant dSAMTOR (Drosophila melanogaster, UniProt Q9W138, F135A); assay: ITC ligand binding, F135A dSAMTOR
Summary of the method: as §1

[2] = target: T1, hSAMTOR (WT) interaction with GATOR1-KICSTOR (Homo sapiens, UniProt Q1RMZ1); assay type: biochemical; conditions: WT full-length hSAMTOR, HEK 293T cell lysates, 0.5 mM SAM
T1 sequence (Q1RMZ1 1-405): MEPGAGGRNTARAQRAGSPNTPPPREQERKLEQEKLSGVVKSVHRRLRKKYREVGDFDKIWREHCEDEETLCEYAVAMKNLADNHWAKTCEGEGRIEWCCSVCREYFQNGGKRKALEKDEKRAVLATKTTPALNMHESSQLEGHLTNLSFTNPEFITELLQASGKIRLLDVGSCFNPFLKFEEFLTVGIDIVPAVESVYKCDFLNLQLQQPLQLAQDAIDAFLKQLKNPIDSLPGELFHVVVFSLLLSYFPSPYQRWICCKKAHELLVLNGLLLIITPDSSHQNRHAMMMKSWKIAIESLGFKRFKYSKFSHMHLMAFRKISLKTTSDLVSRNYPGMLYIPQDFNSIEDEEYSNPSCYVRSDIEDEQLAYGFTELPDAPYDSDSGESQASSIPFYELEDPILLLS

[3] = target: T2, D190A hSAMTOR interaction with GATOR1-KICSTOR (Homo sapiens, UniProt Q1RMZ1, D190A); assay: Co-IP of Flag-hSAMTOR-D190A with HA-Nprl3 and Myc-Kaptin with or without SAM; assay type: biochemical; conditions: HEK 293T cell lysates, 0.5 mM SAM
T2 sequence (Q1RMZ1 1-405 D190A): T1 sequence (Q1RMZ1 1-405) with D190A

hSAMTOR = conditions: read-out: dissociation constant (Kd); cited from earlier work

F135A mutant dSAMTOR, sequence (Q9W138 whole entry F135A): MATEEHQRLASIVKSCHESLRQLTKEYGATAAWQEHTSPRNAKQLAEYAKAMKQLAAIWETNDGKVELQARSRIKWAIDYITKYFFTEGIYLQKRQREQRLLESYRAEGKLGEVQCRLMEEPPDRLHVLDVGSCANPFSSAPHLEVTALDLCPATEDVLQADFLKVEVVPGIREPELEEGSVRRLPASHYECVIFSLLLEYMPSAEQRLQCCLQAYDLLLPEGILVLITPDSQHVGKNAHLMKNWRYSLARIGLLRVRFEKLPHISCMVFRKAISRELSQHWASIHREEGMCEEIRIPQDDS
V66W/E67P mutant dSAMTOR, sequence (Q9W138 whole entry V66W/E67P, the tested form may be a part): as the sequence (Q9W138 whole entry F135A) above, with V66W, E67P, A135F counted along it
dSAMTOR (WT, full-length), sequence (Q9W138 whole entry, the tested form may be a part): as the sequence (Q9W138 whole entry F135A) above, with A135F counted along it

SMILES: C[S+](CC[C@H](N)C(=O)[O-])C[C@H]1O[C@@H](n2cnc3c(N)ncnc32)[C@H](O)[C@@H]1O (some centres unmarked) [SAM, S-adenosylmethionine]
- Kd [1]: 10.7 ± 0.88 µM
- TΔS ([1]; ITC, 25°C, WT dSAMTOR): 4.66 kcal/mol
- n value ([1]; ITC, 25°C, WT dSAMTOR): 0.75 ± 0.08
- ΔH ([1]; ITC, 25°C, WT dSAMTOR): -2.12 ± 0.05 kcal/mol
- Kd (V66W/E67P mutant dSAMTOR): 9.47 ± 0.81 µM
- n value (V66W/E67P mutant dSAMTOR; ITC, 25°C, V66W/E67P dSAMTOR): 0.88 ± 0.02
- ΔH (V66W/E67P mutant dSAMTOR; ITC, 25°C, V66W/E67P dSAMTOR): -3.01 ± 0.08 kcal/mol
- Kd (F135A mutant dSAMTOR): 6.46 ± 0.4 µM
- increase of binding affinity compared to the WT dSAMTOR (F135A mutant dSAMTOR; F135A vs WT dSAMTOR, ITC): < 2 fold
- n value (F135A mutant dSAMTOR; ITC, 25°C, F135A dSAMTOR): 0.79 ± 0.01
- ΔH (F135A mutant dSAMTOR; ITC, 25°C, F135A dSAMTOR): -5.24 ± 0.11 kcal/mol
- effect of SAM on interaction of hSAMTOR with GATOR1-KICSTOR (co-IP) [2]: essentially disrupts its interactions with GATOR1-KICSTOR; also recorded: substantially weakens the interaction
- effect of SAM on interaction of hSAMTOR with GATOR1-KICSTOR (co-IP) [3]: comparable interactions with GATOR1 and KICSTOR in both the absence and presence of SAM
- Kd (hSAMTOR): 7 µM
